Assay results from different studies.
Protocols differ between the studies behind these lines.
Target: Alpha-2A adrenergic receptor (ADRA2A, Homo sapiens, UniProt P08913)
Tested at: 10 µM
Residues used in one study (P08913 1-465): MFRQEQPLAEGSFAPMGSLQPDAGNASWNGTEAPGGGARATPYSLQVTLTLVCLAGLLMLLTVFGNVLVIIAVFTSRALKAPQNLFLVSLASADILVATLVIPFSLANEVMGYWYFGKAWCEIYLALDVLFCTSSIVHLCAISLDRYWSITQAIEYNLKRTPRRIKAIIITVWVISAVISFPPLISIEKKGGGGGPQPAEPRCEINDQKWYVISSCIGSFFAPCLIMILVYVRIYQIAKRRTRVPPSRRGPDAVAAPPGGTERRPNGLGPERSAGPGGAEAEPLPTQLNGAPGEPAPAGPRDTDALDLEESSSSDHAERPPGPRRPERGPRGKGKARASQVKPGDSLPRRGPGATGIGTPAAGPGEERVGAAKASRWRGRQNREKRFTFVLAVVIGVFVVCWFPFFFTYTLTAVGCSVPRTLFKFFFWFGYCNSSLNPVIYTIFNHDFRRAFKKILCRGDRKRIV

CCN(CC)c1ccc(C2Nc3ccc(C(=O)c4ccccc4)cc3NC3=C2C(=O)CC(C)(C)C3)cc1 (centres unmarked)
inhibition (ligand displacement; radioligand): 5%

CC(=O)C1=C(C)N(c2cccc(C(F)(F)F)c2)C(=O)N[C@H]1c1ccc(C#N)nc1
inhibition (ligand displacement): -8.89%

CCN(Cc1ccccc1C(F)(F)F)C(=O)C1CCN(S(=O)(=O)c2ccc3[nH]ncc3c2)CC1
inhibition (ligand displacement; radioligand): 37%

O=C1c2ccccc2C(=O)N1CC#Cc1ccc2c(c1)C=C([N+](=O)[O-])C(C(F)(F)F)O2 (centres unmarked)
inhibition (ligand displacement; radioligand): 88%

N#Cc1cc(Cn2c(N3CCCC3)nc3ccccc32)ccc1F
inhibition (ligand displacement): 31.6%

Ic1cccc2cnccc12
inhibition (ligand displacement; radioligand): 13%

O=C(c1ccc(Cl)cc1)N(Cc1ccccc1)C1CCCCC1
inhibition (cell-free assay): 4%

CN([C@@H]1CCc2c(CC(=O)O)c3ccccc3n2C1)S(=O)(=O)c1ccc(F)cc1
inhibition (ligand displacement): -3.89%

CCCNc1nc2ccccc2n1Cc1ccc(Cl)cc1
inhibition (ligand displacement): 90.2%

Cc1cc(-c2nc(CN3CCNCC3)no2)cc2c1C(=O)N(Cc1ccc(OC(F)(F)F)cc1)C2
inhibition (ligand displacement; radioligand): 41%

COc1cc(NC(C)=O)c(Cl)cc1C(=O)Nc1nccs1
inhibition (cell-free assay): -7%
